Laboratory results published in ChEMBL document CHEMBL1681705, “Optimisation of ITK inhibitors through successive iterative design cycles” (Bioorg Med Chem Lett, 2011).

Tests used:
[1] = target: T1, Ephrin type-B receptor 3 (Homo sapiens) (UniProt P54753); assay: Inhibition of EphB3 at 0.1 uM; values are per cent of control
T1 sequence (whole entry): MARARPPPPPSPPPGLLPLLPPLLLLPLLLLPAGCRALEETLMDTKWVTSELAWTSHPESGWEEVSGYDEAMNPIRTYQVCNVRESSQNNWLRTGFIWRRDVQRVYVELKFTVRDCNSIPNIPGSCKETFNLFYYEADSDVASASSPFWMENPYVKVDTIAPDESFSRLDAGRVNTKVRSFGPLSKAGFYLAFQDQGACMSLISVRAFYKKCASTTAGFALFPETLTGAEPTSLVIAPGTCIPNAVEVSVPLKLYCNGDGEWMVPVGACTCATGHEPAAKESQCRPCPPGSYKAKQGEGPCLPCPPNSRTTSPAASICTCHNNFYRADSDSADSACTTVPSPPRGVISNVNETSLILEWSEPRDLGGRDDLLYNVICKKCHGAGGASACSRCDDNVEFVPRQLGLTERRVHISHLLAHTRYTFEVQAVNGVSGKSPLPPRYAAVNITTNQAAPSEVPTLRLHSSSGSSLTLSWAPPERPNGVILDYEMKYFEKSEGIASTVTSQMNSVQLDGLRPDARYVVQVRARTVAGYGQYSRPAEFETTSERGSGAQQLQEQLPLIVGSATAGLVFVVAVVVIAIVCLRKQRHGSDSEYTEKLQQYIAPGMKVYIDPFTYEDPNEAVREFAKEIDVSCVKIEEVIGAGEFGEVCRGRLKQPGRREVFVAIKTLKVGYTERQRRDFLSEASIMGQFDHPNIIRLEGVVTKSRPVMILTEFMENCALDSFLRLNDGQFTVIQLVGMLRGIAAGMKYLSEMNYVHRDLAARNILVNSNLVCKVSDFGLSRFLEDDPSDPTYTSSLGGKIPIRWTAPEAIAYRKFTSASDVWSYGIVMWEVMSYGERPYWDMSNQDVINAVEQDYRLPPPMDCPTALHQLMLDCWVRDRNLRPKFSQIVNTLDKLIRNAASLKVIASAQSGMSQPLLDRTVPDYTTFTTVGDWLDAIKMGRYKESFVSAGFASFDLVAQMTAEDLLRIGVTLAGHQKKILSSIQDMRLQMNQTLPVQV

[2] = target: Serine/threonine-protein kinase PAK 2 (Homo sapiens) (UniProt Q13177); assay: Inhibition of PAK2 at 0.1 uM; values are per cent of control
[3] = Inhibition of ROCK1 at 1 uM
[4] = Solubility of the compound; type: physicochemical
Mus musculus [5] = assay: Antiinflammatory activity in BALB/c mouse assessed as inhibition of monoclonal anti-CD3-induced IL-2 production at 10 mg/kg, po administered 1 hr before monoclonal anti-CD3 challenge measured after 2 hrs by ELISA relative to control; type: functional
Summary of the method: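 Female BALB/c mice (~20 g) dosed orally at 10 mg/kg, 1 h before iv anti-CD3 monoclonal antibody (clone 145-2C11, 10 µg/kg). Vehicle (saline) plus antibody group served as positive control. Plasma IL-2 determined from heart-puncture blood 2 h after stimulation, under anaesthesia. Inhibition expressed relative to vehicle; n = 8 mice/group.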

Mus musculus [6] = assay: Antiinflammatory activity in BALB/c mouse assessed as inhibition of monoclonal anti-CD3-induced IL-2 production at 10 mg/kg, iv administered 10 min before monoclonal anti-CD3 challenge measured after 2 hrs by ELISA; settings: BLD = below limit of detection
Mus musculus [7] = assay: Antiinflammatory activity in iv dosed BALB/c mouse assessed as inhibition of monoclonal anti-CD3-induced IL-2 production administered 10 min before monoclonal anti-CD3 challenge measured after 2 hrs by ELISA

Serine/threonine-protein kinase PAK 2 (Homo sapiens), sequence (Q13177 whole entry): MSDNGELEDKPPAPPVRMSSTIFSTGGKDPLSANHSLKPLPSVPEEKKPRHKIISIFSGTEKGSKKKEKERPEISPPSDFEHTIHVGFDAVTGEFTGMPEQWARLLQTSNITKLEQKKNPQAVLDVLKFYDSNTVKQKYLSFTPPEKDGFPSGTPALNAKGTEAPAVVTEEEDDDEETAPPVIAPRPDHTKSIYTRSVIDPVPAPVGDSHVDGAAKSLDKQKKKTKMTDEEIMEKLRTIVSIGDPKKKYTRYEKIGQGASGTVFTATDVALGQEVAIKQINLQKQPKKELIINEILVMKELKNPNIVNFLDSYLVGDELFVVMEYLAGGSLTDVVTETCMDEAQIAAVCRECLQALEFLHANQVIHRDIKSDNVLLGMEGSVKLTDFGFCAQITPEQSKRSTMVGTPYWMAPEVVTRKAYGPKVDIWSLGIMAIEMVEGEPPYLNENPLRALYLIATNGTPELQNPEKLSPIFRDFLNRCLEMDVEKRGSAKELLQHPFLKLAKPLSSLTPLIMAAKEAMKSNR

residual activity [1] | residual activity [2] | inhibition [3] | solubility [4] | Compound | inhibition in vivo at 10 mg/kg (Mus musculus [5]) | inhibition (Mus musculus [6]) | ED50 (Mus musculus [7]) | inhibition (Mus musculus [7])
127% | 93% | 45% |  | Cc1ccc2cc(-c3n[nH]c4ccc(NC5CCN(Cc6ccccc6)CC5)cc34)[nH]c2c1 |  |  |  | 
 |  |  | soluble | Cc1ccc2cc(-c3n[nH]c4ccc(NC5CCNC5)cc34)[nH]c2c1 (stereo not drawn) | > 80% | BLD | 2.1 mg/kg | Dose-dependent effect
